Results from ChEMBL document CHEMBL4251668, “Herbicidins from Streptomyces sp. CB01388 Showing Anti- Cryptosporidium Activity” (J Nat Prod, 2018).

Columns and labels:
[1] = tested on: Cryptosporidium parvum; assay: Antiparasitic activity against Cryptosporidium parvum BGF infected in human HCT8 cells incubated for 48 hrs by FITC/DAPI staining based fluorescence assay; assay type: functional, organism-based; conditions: HCT-8, 48 h
Method in brief: (§1)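 HCT-8 cells seeded at 2750 cells/well and dosed 24 h later with pure compounds (11-point 1:3 serial dilution, final top 25 μM), then infected with excysted oocysts at 3125 oocysts/well. Incubated 48 h at 37 °C, 5% CO2, then fixed in 4% paraformaldehyde. Parasites stained with FITC-Vicia villosa lectin and host nuclei with DAPI, imaged at 10×. Parasite spot counts and host nuclei counts taken relative to DMSO-treated wells.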

[2] = Cytotoxicity against human HepG2 cells assessed as decrease in cell viability after 72 hrs by CellTiter-Glo reagent based luminescence assay
Method in brief: (§2)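 Compounds prespotted as a 1:3 dilution series, top 40 μM. Cells seeded at 375 cells/well for HEK293T and 700 cells/well for HepG2, then incubated 72 h at 37 °C, 5% CO2. Viability read as CellTiter-Glo luminescence, normalized to DMSO- and puromycin-treated wells. CC50 obtained from a four-parameter nonlinear regression fit.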

[3] = Cytotoxicity against human HEK293T cells assessed as decrease in cell viability after 72 hrs by CellTiter-Glo reagent based luminescence assay; parameters: species or system HEK-293T; method in brief: as §2
[4] = tested on: HCT-8; assay: Cytotoxicity against human HCT8 cells; assay type: cell-based; method in brief: as §1
[5] = tested on: Cryptosporidium parvum; assay: Antiparasitic activity against Cryptosporidium parvum SPL infected in human HCT8 cells incubated for 48 hrs by FITC/DAPI staining based fluorescence assay; assay type: functional, organism-based; conditions: HCT-8, 48 h; method in brief: as §1

C/C=C(\CO)C(=O)O[C@H]1[C@H](O)[C@@H](C(=O)OC)O[C@@H]2C[C@H]3O[C@@H](n4cnc5c(N)ncnc54)[C@H](OC)[C@H]3O[C@]21O
EC50 [1]: 21 µM | CC50 at 72 h [2]: > 40 µM | CC50 at 72 h [3]: > 40 µM | EC50 [4]: > 25 µM | EC50 [5]: 16 µM

COc1ccc(C[C@H](N)C(=O)N[C@H]2[C@@H](O)[C@H](n3cnc4c(N(C)C)ncnc43)O[C@@H]2CO)cc1 [PUROMYCIN]
EC50 [1]: 0.55 µM | CC50 at 72 h [2]: 0.83 µM | CC50 at 72 h [3]: 0.42 µM | EC50 [4]: 6.1 to 7 µM | EC50 [5]: 0.6 µM

O=c1[nH]c(=O)n([C@H]2C[C@H](O)[C@@H](CO)O2)cc1F [FLOXURIDINE]
EC50 [1]: 0.0096 µM | CC50 at 72 h [2]: 0.0076 µM | CC50 at 72 h [3]: 0.0084 µM | EC50 [4]: 0.015 to 0.038 µM | EC50 [5]: 0.005 µM

C/C=C(\CO)C(=O)O[C@@H]1[C@@H](C(=O)OC)O[C@@H]2C[C@H]3O[C@@H](n4cnc5c(N)ncnc54)[C@H](OC)[C@H]3O[C@@]2(O)[C@@H]1O
EC50 [1]: 0.15 µM | CC50 at 72 h [2]: 24 µM | CC50 at 72 h [3]: > 40 µM | EC50 [4]: 0.14 to 0.18 µM | EC50 [5]: 0.17 µM

COC(=O)[C@H]1O[C@@H]2C[C@H]3O[C@@H](n4cnc5c(N)ncnc54)[C@H](O)[C@H]3O[C@@]2(O)[C@@H](O)[C@@H]1O
EC50 [1]: 18 µM | CC50 at 72 h [2]: > 40 µM | CC50 at 72 h [3]: > 40 µM | EC50 [4]: > 25 µM | EC50 [5]: 24 µM

C/C=C(\C)C(=O)O[C@H]1[C@H](O)[C@@H](C(=O)OC)O[C@@H]2C[C@H]3O[C@@H](n4cnc5c(N)ncnc54)[C@H](O)[C@H]3O[C@]21O
EC50 [1]: 2.8 µM | CC50 at 72 h [2]: > 40 µM | CC50 at 72 h [3]: > 40 µM | EC50 [4]: > 25 µM | EC50 [5]: 2.7 µM

CC(=O)Oc1ccccc1C(=O)Nc1ncc([N+](=O)[O-])s1 [NITAZOXANIDE]
EC50 [1]: 2.9 µM | CC50 at 72 h [2]: > 40 µM | CC50 at 72 h [3]: > 40 µM | EC50 [4]: > 25 µM | EC50 [5]: 2.3 µM

COC(=O)[C@H]1O[C@@H]2C[C@H]3O[C@@H](n4cnc5c(N)ncnc54)[C@H](OC)[C@H]3O[C@@]2(O)[C@@H](O)[C@@H]1O
EC50 [1]: 8.8 µM | CC50 at 72 h [2]: > 40 µM | CC50 at 72 h [3]: > 40 µM | EC50 [4]: > 25 µM | EC50 [5]: 11 µM

COC(=O)[C@H]1O[C@@H]2C[C@H]3O[C@@H](n4cnc5c(N)ncnc54)[C@H](OC)[C@H]3O[C@@]2(O)[C@H](O)[C@@H]1O
EC50 [1]: > 25 µM | CC50 at 72 h [2]: > 40 µM | CC50 at 72 h [3]: > 40 µM | EC50 [4]: > 25 µM | EC50 [5]: > 25 µM
